# The list is not random: actives were taken first. Their share in the collection is about 2.6%.
# esBAF inh: blocks esBAF chromatin remodeling in mouse ES cells; AID 602393; reporter increase, % at 12.5 µM; hit rate 2% among 350,000; Bmi1-luciferase knock-in reporter, 24 h; 100% = twice the neutral-well signal; in the data active means activation above about 40%;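 further: a rise in the Bmi1 reporter signal indicates esBAF inhibition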
# SMARCA2 act: increases SMARCA2 function in MMTV reporter cells; MG213 cells, MMTV-luciferase reporter, dexamethasone, overnight; activation, % at 9.1 µM; hit rate 1% among 370,000; in the data active means activation above about 7.8%
# ASAP1 inh: inhibitors of human ASAP1 ArfGAP activity; inhibition, % at 16.5 µM; ASAP1-stimulated ARF1 GTP hydrolysis, GDP FP detection; hit rate 0.19% among 360,000; Q9ULH1; in the data active means inhibition above about 25%
# Target sequence (Q9ULH1 325-724 limits assumed): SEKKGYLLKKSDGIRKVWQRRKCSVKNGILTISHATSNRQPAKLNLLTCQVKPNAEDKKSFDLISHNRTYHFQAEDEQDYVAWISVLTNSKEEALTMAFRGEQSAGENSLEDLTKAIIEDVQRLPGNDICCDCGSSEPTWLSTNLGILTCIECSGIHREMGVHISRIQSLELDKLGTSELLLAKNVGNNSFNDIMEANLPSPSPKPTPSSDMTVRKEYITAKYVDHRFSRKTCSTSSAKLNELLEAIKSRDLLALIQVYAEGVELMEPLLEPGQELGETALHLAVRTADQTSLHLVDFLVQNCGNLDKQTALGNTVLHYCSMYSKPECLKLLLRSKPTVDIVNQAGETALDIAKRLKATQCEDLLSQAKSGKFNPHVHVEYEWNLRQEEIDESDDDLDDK
# ARFGAP1 inhibitor: rat ARFGAP1 inhibition; Q62848; Arfgap1-stimulated ARF1 GTP hydrolysis, GDP FP detection; inhibition, % at 16.5 µM; hit rate 0.26% among 360,000; AID 651572;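 active means inhibition above a per-plate limit, mean inhibition of low control wells plus 3 SD, cut at about 25% in these data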
# Target sequence (Q62848 1-136 limits assumed): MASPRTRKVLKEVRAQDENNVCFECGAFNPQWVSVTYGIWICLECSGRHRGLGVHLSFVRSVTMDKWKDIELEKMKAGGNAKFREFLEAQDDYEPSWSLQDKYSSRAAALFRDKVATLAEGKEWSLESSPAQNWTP
#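 System: truncated rat Arfgap1 GAP domain / Benchmarks: high control wells lacking Arfgap1, low control full reaction with DMSO / Times: compound-enzyme preincubation 20 min, reaction 120 min, detection 60 min, 25 °C / Repeats: one replicate per compound / Also added: human ARF1(Δ1-17)-GTP substrate / Measured by: Tracer-displacement fluorescence polarization with EDTA stop, 620/688 nm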
# A number is an active result; n = inactive; x = no result shown.
SMILES,esBAF inh,SMARCA2 act,ASAP1 inh,ARFGAP1 inhibitor
C[C@@H]1CN([C@H](C)CO)C(=O)Cc2cc(NC(=O)Nc3ccc4c(c3)OCO4)ccc2O[C@@H]1CN(C)Cc1ccc(C(F)(F)F)cc1,n,x,x,x
Cc1cc(C(=O)COC(=O)c2ccc(O)cc2O)c(C)n1C(C)C,61,n,n,n
CCCc1cc(C(=O)NCc2cccs2)no1,54,n,n,n
O=C(Nc1cccc2ccccc12)c1ccco1,x,n,n,n
Nc1c(C(=O)NCc2ccco2)nnn1-c1ccccc1,50,n,n,n
Cc1ccc(SCc2nn(C)c(Cl)c2C=O)cc1,42.4,n,n,n
CCOC(=O)CC(=O)CSc1nc2c(cc1C#N)CCCCC2,52,n,n,n
O=C1NC(=O)/C(=C/c2ccccn2)S1,45,n,n,n
COc1ncc(-c2ccc(N3C(c4ccsc4)=Cc4ccc(F)cc4C3CC(=O)c3ccco3)cc2)cn1 (configuration not stated),x,n,n,n
COc1ccc(C(=O)Nc2ccc3ccccc3c2)cc1OC,86,n,n,n
CC1CCCCN1c1cc(C#N)c(C#N)cc1[N+](=O)[O-] (configuration not stated),n,n,n,n
O=C(Nc1ccccn1)c1ccc([N+](=O)[O-])cc1Cl,x,n,n,n
COc1cccc(NC(=O)CNC(=O)N2CC(=O)Nc3ccccc32)c1,44,n,n,n
N#Cc1ccccc1OCC(=O)OCC(=O)NC1CCCCC1,n,n,n,n
C[C@H](CO)N1C[C@H](C)[C@H](CN(C)C(=O)Nc2ccc3c(c2)OCO3)Oc2c(NS(=O)(=O)c3ccccc3)cccc2C1=O,68,x,x,x
O=C(COC(=O)c1c(F)cccc1Cl)NC1CCCC1,49.6,n,n,n
Cc1cc(OCc2cc(C(=O)N(C)CC3CCOCC3)no2)cc(C)c1Cl,50,n,n,n
O=S(=O)(Nc1cccc(-c2ccc(N3CCCCCC3)nn2)c1)c1ccccc1Cl,43.5,n,n,n
CCOc1ccc(N=C2NC(=O)S/C2=C\c2ccc(N(C)C)cc2)cc1,50.4,n,n,n
Cc1ccc(C(=O)CCC2CCCC2=O)cc1 (configuration not stated),57.1,n,n,n
COc1ccc(Nc2nc(-c3cccs3)cs2)c(OC)c1,53.2,n,n,n
C[C@@H]1CN([C@@H](C)CO)S(=O)(=O)c2ccc(C#C[C@@H](C)O)cc2O[C@H]1CN(C)Cc1ccccn1,n,x,x,x
Cc1ccc(NC(=O)/C(Cl)=C\c2ccccc2)cc1,n,n,n,n
O=S(=O)(Nc1cccc(-c2ccc(N3CCCCCC3)nn2)c1)c1cccc(F)c1,65.8,n,n,n
C[C@@H]1CN([C@@H](C)CO)C(=O)c2cc(NS(C)(=O)=O)ccc2O[C@@H](C)CCCCO[C@@H]1CN(C)C,n,x,x,x
SMILES,esBAF inh,SMARCA2 act,ASAP1 inh,ARFGAP1 inhibitor
S=C(N/N=C/c1cccs1)NC1CC2CCC1C2 (configuration not stated),x,n,n,n
COc1ccc2nc(NC(=O)c3ccc4ncsc4c3)sc2c1,67,x,x,x
C[C@@H]1CCCCO[C@H](CN(C)C(=O)Nc2cccc3ccccc23)[C@@H](C)CN([C@@H](C)CO)C(=O)c2cc(NC(=O)CCC(F)(F)F)ccc2O1,n,x,x,x
CCNC(=O)C[C@@H]1CC[C@H]2[C@@H](COc3ccc(NC(=O)Nc4ccccc4Cl)cc3C(=O)N2C)O1,n,x,x,x
Cc1noc(C)c1-c1ccc(C(=O)NCC2CC2)c2occc12,n,n,n,n
Cc1ccc(S(=O)(=O)NCC[C@@H]2CC[C@@H](NC(=O)c3cccnc3)[C@H](CO)O2)cc1,n,x,x,x
O=C(Nc1cccnc1)c1ccc(-c2ccccc2)cc1,93.0,n,n,n
Cc1cccc(NC(=S)Nc2cccc3ccccc23)c1,n,n,n,n
C[C@@H]1CN([C@@H](C)CO)C(=O)Cc2cc(NC(=O)Nc3ccc4c(c3)OCO4)ccc2O[C@@H]1CN(C)S(=O)(=O)c1ccccc1,n,x,x,x
COc1cccc(C(=O)N(C)C(C)c2nc3ccccc3s2)c1 (configuration not stated),n,n,n,n
Cc1[nH]c2ccccc2c1C(=O)COC(=O)c1ccccc1O,124,n,n,n
c1ccc(-c2cnc(-c3ccccn3)nn2)cc1,n,n,n,n
CC(=O)c1ccc(NC(=O)CCc2nnc3ccc(N4CCC5(CC4)OCCO5)nn23)cc1,54,n,n,n
CC1CCCN(C(=O)c2ccc(Cl)c(S(=O)(=O)N3CCCCCC3)c2)C1 (configuration not stated),58,n,n,n
C[C@@H]1CN([C@H](C)CO)C(=O)Cc2cc(NC(=O)C3CCCCC3)ccc2O[C@H]1CN(C)C(=O)Nc1ccc(C(F)(F)F)cc1,n,x,x,x
Cc1cc(C(=O)CN2c3cccc4cccc(c34)S2(=O)=O)c(C)n1C,n,n,n,n
C[C@H](CO)N1C[C@H](C)[C@@H](CN(C)Cc2ccccc2)Oc2ccc(NC(=O)CCC(F)(F)F)cc2C1=O,n,x,x,x
COc1ccc(-n2nc3ccccc3n2)cc1,n,n,n,n
CO[C@@H]1CN(C)C(=O)c2cc(NC(=O)c3cc(C)on3)ccc2OC[C@H](C)N(C)C[C@@H]1C,n,x,x,x
CCN(CC1CCCO1)C(=O)c1cc(COc2cc(C)c(Cl)c(C)c2)on1 (configuration not stated),84,n,n,n
C=C(NC(=O)C(=C)NC(=O)c1csc(C2=NC3c4csc(n4)C4NC(=O)c5csc(n5)C(C(C)(O)C(C)O)NC(=O)C5CSC(=N5)/C(=C/C)NC(=O)C(C(C)O)NC(=O)c5csc(n5)C3(CC2)NC(=O)C(C)NC(=O)C(=C)NC(=O)C(=C)NC(=O)C(C(C)C)NC2C=Cc3c(C(C)O)cc(nc3C2O)C(=O)OC4C)n1)C(N)=O (configuration not stated),x,8.6,n,n
Cc1cccnc1NC(=O)Nc1ccc(F)cc1,51.2,n,n,n
O=C(C1CCOCC1)N1[C@H](CO)[C@H]2c3ccccc3NC[C@H]21,n,x,x,x
COc1ccc(C2=NN(C(=O)CSc3nccn3C)C(c3ccco3)C2)cc1 (configuration not stated),n,n,n,n
COc1cccc(C(=O)OCC(=O)c2c[nH]c3ccccc23)c1OC,44,n,n,n
SMILES,esBAF inh,SMARCA2 act,ASAP1 inh,ARFGAP1 inhibitor
CCn1cc(C(=O)N2CCN(c3ccccn3)CC2)c2cc(OC)c(OC)cc2c1=O,n,8.4,n,n
O=C(NCCC1=CCCCC1)c1cccc(S(=O)(=O)N2CCCCC2)c1,n,n,n,n
Cc1cc(C)c(OCC(=O)Nc2cccc(O)c2)cc1C,55,n,n,n
O=C(C[C@@H]1CC[C@H]2[C@@H](COC[C@H](O)CN2Cc2cc(F)ccc2F)O1)N1CCc2ccccc2C1,n,x,x,x
O=C(NCCc1ccc(F)cc1)NC12CC3CC(CC(C3)C1)C2,72,n,n,n
Cc1nc(C(C)NC(=O)c2cc(COc3ccc(C)c(C)c3)on2)c(C)s1 (configuration not stated),73.4,n,n,n
COc1ccc(NC(=O)CSc2nccn2Cc2ccccc2)c(OC)c1,n,n,n,n
COc1cc2c(cc1NC(=O)CSc1ccccn1)oc1ccccc12,49,n,n,n
Nc1c(C(=O)Nc2ccc3c(c2)OCCO3)nnn1CCc1ccccc1,66,n,n,n
C[C@@H]1CN([C@@H](C)CO)C(=O)c2cc(NS(=O)(=O)c3cccs3)ccc2O[C@@H]1CN(C)S(=O)(=O)c1ccc(Cl)cc1,n,x,x,x
C[C@H]1CN([C@@H](C)CO)C(=O)Cc2cc(NC(=O)Nc3ccc(C(F)(F)F)cc3)ccc2O[C@@H]1CN(C)Cc1ccc(-c2ccccc2)cc1,n,x,x,x
C[C@H](CO)N1C[C@H](C)[C@@H](CN(C)C(=O)Nc2ccc3c(c2)OCO3)Oc2c(NS(=O)(=O)c3ccccc3)cccc2C1=O,n,n,n,n
COc1ccc(OC)c(CCNC(=O)Cn2cccc2C(=O)c2ccccc2)c1,n,n,n,n
CCCOc1c(Br)cc(C2C3=C(CCCC3=O)N(C)C3=C2C(=O)CCC3)cc1OC,x,n,n,n
CO[C@H]1CN(C)C(=O)c2cc(NC(C)=O)ccc2OC[C@H](C)N(Cc2ccccc2F)C[C@H]1C,n,x,x,x

# High-throughput results: PubChem BioAssay, several laboratories
